Measured values from ChEMBL document CHEMBL1132573, “Novel antitumor 2-cyanoaziridine-1-carboxamides” (J Med Chem, 1999).

Legend:
[1] = Number of colony forming cells of human myeloma tumor showing sensitivity among the 2 colony forming cells tested in vitro at compound concentration of 0.2 uM; type: functional
Outline: (§1)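 Fresh human tumor specimens from patients at the Arizona Cancer Center, run in the human tumor cloning (colony-forming) assay by a standard protocol. Read-out was [3H]thymine uptake by tumor-colony-forming cells.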

WiDr [2] = assay: Inhibition of cell growth in drug resistant WiDr colon cell line; type: functional, cell-based; conditions: Homo sapiens
[3] = Number of colony forming cells of human myeloma tumor showing sensitivity among the 2 colony forming cells tested in vitro at compound concentration of 20 uM; type: functional; outline: as §1
RPMI-8226 [4] = assay: Inhibition of cell growth in drug sensitive 8226 myeloma cell line; type: functional, cell-based; conditions: Homo sapiens
L1210 [5] = assay: Inhibition of cell growth in (L1210 leukemia) MDR cells determined by MTT assay; type: functional, cell-based; conditions: Mus musculus
[6] = Number of colony forming cells of human stomach tumor showing sensitivity among the 1 colony forming cells tested in vitro at compound concentration of 0.2 uM; type: functional
Outline: (§2)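 Fresh human tumor specimens, obtained from patients at the Arizona Cancer Center, were tested as tumor-colony-forming cells in the human tumor cloning assay. Sensitivity was scored as a 50% or greater decrease in […] uptake by treated colony-forming cells relative to untreated control colony-forming cells. The value is the count of sensitive specimens among those tested.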

[7] = Number of colony forming cells of human lung tumor showing sensitivity among the 2 colony forming cells tested in vitro at compound concentration of 2.0 uM; type: functional; outline: as §1
[8] = Number of colony forming cells of human melanoma tumor showing sensitivity among the 10 colony forming cells tested in vitro at compound concentration of 2.0 uM; type: functional; outline: as §1
[9] = Number of colony forming cells of human myeloma tumor showing sensitivity among the 2 colony forming cells tested in vitro at compound concentration of 2.0 uM; type: functional; outline: as §1
[10] = Number of colony forming cells of human ovary tumor showing sensitivity among the 10 colony forming cells tested in vitro at compound concentration of 0.2 uM; type: functional, Female gonad; outline: as §1
[11] = Number of colony forming cells of human ovary tumor showing sensitivity among the 10 colony forming cells tested in vitro at compound concentration of 20 uM; type: functional, Female gonad; outline: as §1
[12] = Number of colony forming cells of human sarcoma tumor showing sensitivity among the 8 colony forming cells tested in vitro at compound concentration of 2.0 uM; type: functional; outline: as §2
[13] = Number of colony forming cells of human stomach tumor showing sensitivity among the 1 colony forming cells tested in vitro at compound concentration of 2.0 uM; type: functional; outline: as §2
Breast carcinoma cell [14] = assay: Number of colony forming cells of human breast tumor showing sensitivity among the 4 colony forming cells tested in vitro at compound concentration of 0.2 uM; type: functional; outline: as §1
Breast carcinoma cell [15] = assay: Number of colony forming cells of human breast tumor showing sensitivity among the 4 colony forming cells tested in vitro at compound concentration of 2.0 uM; type: functional; outline: as §1
RPMI-8226 [16] = assay: Inhibition of cell growth in drug resistant 8226 myeloma cell line; type: functional, cell-based; conditions: Homo sapiens
Breast carcinoma cell [17] = assay: Number of colony forming cells of human breast tumor showing sensitivity among the 4 colony forming cells tested in vitro at compound concentration of 20 uM; type: functional; outline: as §1
MCF7 [18] = assay: Inhibition of cell growth in drug sensitive MCF-7 breast cell line; type: functional, cell-based; conditions: Homo sapiens
[19] = Number of colony forming cells of human gynecologic tumor showing sensitivity among the 4 colony forming cells tested in vitro at compound concentration of 0.2 uM; type: functional; outline: as §1
A-375 = assay: Inhibition of cell growth in (A375) melan cell line; type: functional, cell-based; conditions: Homo sapiens
A549 = assay: Inhibition of cell growth in (A-549) lung cell line; type: functional, cell-based; conditions: Homo sapiens
[20] = Number of colony forming cells of human lung tumor showing sensitivity among the 2 colony forming cells tested in vitro at compound concentration of 20 uM; type: functional; outline: as §1
[21] = Number of colony forming cells of human gynecologic tumor showing sensitivity among the 4 colony forming cells tested in vitro at compound concentration of 20 uM; type: functional; outline: as §1
[22] = Number of colony forming cells of human stomach tumor showing sensitivity among the 1 colony forming cells tested in vitro at compound concentration of 20 uM; type: functional; outline: as §2
MCF7 [23] = assay: Inhibition of cell growth in (MCF7 breast) dox cell line; type: functional, cell-based; conditions: Homo sapiens
[24] = Number of colony forming cells of human lung tumor showing sensitivity among the 2 colony forming cells tested in vitro at compound concentration of 0.2 uM; type: functional; outline: as §1
[25] = Number of colony forming cells of human melanoma tumor showing sensitivity among the 10 colony forming cells tested in vitro at compound concentration of 20 uM; type: functional; outline: as §1
[26] = Number of colony forming cells of human sarcoma tumor showing sensitivity among the 8 colony forming cells tested in vitro at compound concentration of 20 uM; type: functional; outline: as §2
[27] = Number of colony forming cells of human gynecologic tumor showing sensitivity among the 4 colony forming cells tested in vitro at compound concentration of 2.0 uM; type: functional; outline: as §1
L1210 [28] = assay: Inhibition of cell growth in drug sensitive L1210 leukemia cell line determined by MTT assay; type: functional, cell-based; conditions: Mus musculus
OVCAR-3 = assay: Inhibition of cell growth in (OVCAR-3) ovarian cell line; type: functional, cell-based; conditions: Homo sapiens
[29] = Number of colony forming cells of human sarcoma tumor showing sensitivity among the 2 colony forming cells tested in vitro at compound concentration of 0.2 uM; type: functional; outline: as §2
[30] = Number of colony forming cells of human melanoma tumor showing sensitivity among the 5 colony forming cells tested in vitro at compound concentration of 0.2 uM; type: functional; outline: as §1
MCF7 [31] = assay: Inhibition of cell growth in (MCF7 breast) mitox cell line; type: functional, cell-based; conditions: Homo sapiens
WiDr [32] = assay: Inhibition of cell growth in drug sensitive WiDr colon cell line; type: functional, cell-based; conditions: Homo sapiens
[33] = Number of colony forming cells of human ovary tumor showing sensitivity among the 11 colony forming cells tested in vitro at compound concentration of 2.0 uM; type: functional, Female gonad; outline: as §1
MCF7 [34] = assay: Cytotoxicity was measured as 50% inhibition of cell growth in drug sensitive MCF-7 breast cell line; type: functional, cell-based, Mus musculus; conditions: Homo sapiens
L1210 [35] = assay: Cytotoxicity was measured as 50% inhibition of cell growth in drug sensitive L1210 leukemia cell line and is determined by MTT assay; type: functional, cell-based, Homo sapiens; conditions: Mus musculus
[36] = Number of colony forming cells of human myeloma tumor showing sensitivity among the 3 colony forming cells tested in vitro at compound concentration of 10 uM; type: functional; outline: as §1
Breast carcinoma cell [37] = assay: Number of colony forming cells of human breast tumor showing sensitivity among the 4 colony forming cells tested in vitro at compound concentration of 10 uM; type: functional; outline: as §1
[38] = Number of colony forming cells of human lung tumor showing sensitivity among the 2 colony forming cells tested in vitro at compound concentration of 0.1 uM; type: functional; outline: as §1
[39] = Number of colony forming cells of human gynecologic tumor showing sensitivity among the 4 colony forming cells tested in vitro at compound concentration of 1.0 uM; type: functional; outline: as §1
[40] = Number of colony forming cells of human ovary tumor showing sensitivity among the 11 colony forming cells tested in vitro at compound concentration of 1.0 uM; type: functional, Female gonad; outline: as §1
[41] = Number of colony forming cells of human stomach tumor showing sensitivity among the 1 colony forming cells tested in vitro at compound concentration of 0.1 uM; type: functional; outline: as §2
[42] = Number of colony forming cells of human myeloma tumor showing sensitivity among the 3 colony forming cells tested in vitro at compound concentration of 1.0 uM; type: functional; outline: as §1
[43] = Number of colony forming cells of human stomach tumor showing sensitivity among the 1 colony forming cells tested in vitro at compound concentration of 1.0 uM; type: functional; outline: as §2
[44] = Number of colony forming cells of human gynecologic tumor showing sensitivity among the 4 colony forming cells tested in vitro at compound concentration of 0.1 uM; type: functional; outline: as §1
[45] = Number of colony forming cells of human ovary tumor showing sensitivity among the 12 colony forming cells tested in vitro at compound concentration of 0.1 uM; type: functional, Female gonad; outline: as §1
[46] = Number of colony forming cells of human lung tumor showing sensitivity among the 2 colony forming cells tested in vitro at compound concentration of 1.0 uM; type: functional; outline: as §1
[47] = Number of colony forming cells of human melanoma tumor showing sensitivity among the 10 colony forming cells tested in vitro at compound concentration of 10 uM; type: functional; outline: as §1
Breast carcinoma cell [48] = assay: Number of colony forming cells of human breast tumor showing sensitivity among the 4 colony forming cells tested in vitro at compound concentration of 0.1 uM; type: functional; outline: as §1
[49] = Number of colony forming cells of human gynecologic tumor showing sensitivity among the 4 colony forming cells tested in vitro at compound concentration of 10 uM; type: functional; outline: as §1
[50] = Number of colony forming cells of human sarcoma tumor showing sensitivity among the 8 colony forming cells tested in vitro at compound concentration of 1.0 uM; type: functional; outline: as §2
[51] = Number of colony forming cells of human myeloma tumor showing sensitivity among the 3 colony forming cells tested in vitro at compound concentration of 0.1 uM; type: functional; outline: as §1
Breast carcinoma cell [52] = assay: Number of colony forming cells of human breast tumor showing sensitivity among the 4 colony forming cells tested in vitro at compound concentration of 1.0 uM; type: functional; outline: as §1
[53] = Number of colony forming cells of human melanoma tumor showing sensitivity among the 5 colony forming cells tested in vitro at compound concentration of 0.1 uM; type: functional; outline: as §1
[54] = Number of colony forming cells of human sarcoma tumor showing sensitivity among the 8 colony forming cells tested in vitro at compound concentration of 10 uM; type: functional; outline: as §2
[55] = Number of colony forming cells of human melanoma tumor showing sensitivity among the 10 colony forming cells tested in vitro at compound concentration of 1.0 uM; type: functional; outline: as §1
[56] = Number of colony forming cells of human sarcoma tumor showing sensitivity among the 2 colony forming cells tested in vitro at compound concentration of 0.1 uM; type: functional; outline: as §2
[57] = Number of colony forming cells of human lung tumor showing sensitivity among the 2 colony forming cells tested in vitro at compound concentration of 10 uM; type: functional; outline: as §1
[58] = Number of colony forming cells of human ovary tumor showing sensitivity among the 12 colony forming cells tested in vitro at compound concentration of 10 uM; type: functional, Female gonad; outline: as §1
[59] = Number of colony forming cells of human stomach tumor showing sensitivity among the 1 colony forming cells tested in vitro at compound concentration of 10 uM; type: functional; outline: as §2

## N#CC1CN1C(=O)Nc1ccccc1 (stereo not drawn)
[1]
  Sensitivity: 2
WiDr [2]
  IC50: 12 µM
[3]
  Sensitivity: 2
RPMI-8226 [4]
  IC50: 5.3 µM
L1210 [5]
  IC50: 11 µM
[6]
  Sensitivity: 1
[7]
  Sensitivity: 1
[8]
  Sensitivity: 8
[9]
  Sensitivity: 2
[10]
  Sensitivity: 3
[11]
  Sensitivity: 10
[12]
  Sensitivity: 4
[13]
  Sensitivity: 1
Breast carcinoma cell [14]
  Sensitivity: 2
Breast carcinoma cell [15]
  Sensitivity: 2
RPMI-8226 [16]
  IC50: 8 µM
Breast carcinoma cell [17]
  Sensitivity: 3
MCF7 [18]
  IC50: 2900 nM
[19]
  Sensitivity: 0
A-375
  IC50: 11 µM
A549
  IC50: 9 µM
[20]
  Sensitivity: 2
[21]
  Sensitivity: 3
[22]
  Sensitivity: 1
MCF7 [23]
  IC50: 2.6 µM
[24]
  Sensitivity: 0
[25]
  Sensitivity: 10
[26]
  Sensitivity: 5
[27]
  Sensitivity: 2
L1210 [28]
  IC50: 1200 nM
OVCAR-3
  IC50: 6.8 µM
[29]
  Sensitivity: 2
[30]
  Sensitivity: 3
MCF7 [31]
  IC50: 4.3 µM
WiDr [32]
  IC50: 5 µM
[33]
  Sensitivity: 10

## CCOC(=O)CNC(=O)N1CC1C#N (stereo not drawn)
WiDr [2]
  IC50: 33 µM
RPMI-8226 [4]
  IC50: 25 µM
L1210 [5]
  IC50: 13 µM
RPMI-8226 [16]
  IC50: 30 µM
MCF7 [34]
  IC50: 15 µM
L1210 [35]
  IC50: 13 µM
A-375
  IC50: 51 µM
A549
  IC50: 24 µM
MCF7 [23]
  IC50: 17 µM
MCF7 [31]
  IC50: 11 µM
WiDr [32]
  IC50: 31 µM

## N=C1NC(=O)N2CC12 (stereo not drawn) [IMEXON]
[36]
  Sensitivity: 3
Breast carcinoma cell [37]
  Sensitivity: 3
[38]
  Sensitivity: 0
[39]
  Sensitivity: 0
[40]
  Sensitivity: 3
[41]
  Sensitivity: 0
WiDr [2]
  IC50: > 72 µM
[42]
  Sensitivity: 3
RPMI-8226 [4]
  IC50: 17 µM
[43]
  Sensitivity: 0
[44]
  Sensitivity: 0
[45]
  Sensitivity: 4
[46]
  Sensitivity: 0
[47]
  Sensitivity: 8
Breast carcinoma cell [48]
  Sensitivity: 0
[49]
  Sensitivity: 1
[50]
  Sensitivity: 2
[51]
  Sensitivity: 3
MCF7 [18]
  IC50: > 18000 nM
Breast carcinoma cell [52]
  Sensitivity: 2
A549
  IC50: > 72 µM
[53]
  Sensitivity: 3
[54]
  Sensitivity: 5
MCF7 [23]
  IC50: > 18 µM
[55]
  Sensitivity: 4
[56]
  Sensitivity: 0
[57]
  Sensitivity: 2
[58]
  Sensitivity: 8
[59]
  Sensitivity: 1
MCF7 [31]
  IC50: > 18 µM
WiDr [32]
  IC50: > 72 µM
